Assay outcomes from PubChem BioAssay.
The sample as a whole holds a higher share of hits than the screen did.
CHOP UPR activ: activators of apoptotic arm of unfolded protein response (CHOP) | activation, % at 10 µM | CHO-CHOP luciferase reporter, UPR activation, luminescence; percent of tunicamycin response over DMSO baseline | actives 0.34% (n = 330,000);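 active = at 10 µM dose, activation of 40% or more, normalized to positive control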
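Assay system: CHO-CHOP cells, stable luciferase reporter of PERK-eIF2a-CHOP signalling / Buffer or medium: F12 plus 10% serum / Compound dosing: one dose, 10 µM in 0.5% DMSO / Times: 6 h compound treatment, 37 °C / Technique: luciferase luminescence / Read-out: % reporter activation, DMSO baseline versus tunicamycin full activation / Benchmarks: tunicamycin and DMSO controls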
UPR XBP1 act: adaptive UPR (XBP1) activation; AID 463104; actives 0.33% (n = 330,000); CHO-XBP1 luciferase reporter, IRE1-XBP1 UPR activation, luminescence; percent of tunicamycin response, DMSO as zero; activation, % at 20 µM;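 active = versus positive control, 20 µM dose yields 30% or more activation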
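assay system = CHO-XBP1 luciferase reporter cells | amount = 1000 cells/well | buffer or medium = F12 plus 10% FBS | compound dosing = single point, 20 µM final compound, 1% DMSO | incubation = 16-18 h cell attachment at 37 °C, then 6 h compound exposure | detection = Steady-Glo luminescence read | controls = tunicamycin 10 µg/mL and vehicle-only wells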
Jurkat NFkB inh: inhibitors of the PMA/ionomycin-induced NF-kB reporter in Jurkat cells; PMA/ionomycin-induced NF-kB luciferase reporter, luminescence; inhibition, % at 4 µM; actives 0.53% (n = 330,000); AID 435003; in the data active = inhibition above about 50%
CHOP inhibitor: CHOP inhibition in unfolded protein response; actives 3.8% (n = 220,000); CHO-K1 CHOP-promoter luciferase, tunicamycin-induced, 15-18 h; inhibition, % at 10 µM; AID 2732;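 active = compounds that reduced the stress-induced luciferase reporter signal by more than about 70% of percent inhibition, limit read from the data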
697 NFkB inh: inhibitors of the PMA/ionomycin-induced NF-kB reporter in 697 B cells; actives 0.33% (n = 330,000); inhibition, % at 4 µM; AID 435022; 697 B-cell NF-kB luciferase reporter, 16 h; in the data active = inhibition above about 35%
Jurkat NFkB conf: lowers PMA/ionomycin-induced NF-kB signal in Jurkat cells | Jurkat NF-kB luciferase, 16 h | actives 27% (n = 2,700) | shares compounds with Jurkat NFkB inh | inhibition, % at 4 µM;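 active = inhibition reaching about 45% at 4 µM in either replicate, limit read from the data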
697 NFkB conf: lowers PMA/ionomycin-induced NF-kB signal in 697 B cells; inhibition, % at 4 µM; actives 35% (n = 2,000); 697 B-cell NF-kB luciferase, 16 h; shares compounds with 697 NFkB inh; in the data active = inhibition mostly above about 28%, no sharp cut-off; inactive = mostly below about 22%
Each line names hits and unclear results; the compound was inactive in the other large screens (follow-up assays come after a bar, where shown).

Cc1ccc(/C=C/c2nc3ccccc3s2)s1	none | 697 NFkB conf inactive
CCN(CC)c1ccc2cc(C(=O)Nc3ccccn3)c(=O)oc2c1	none | Jurkat NFkB conf inactive | 697 NFkB conf inactive
c1ccc(-c2csc(Nc3ccccn3)n2)cc1	none (no result: CHOP inhibitor) | Jurkat NFkB conf inactive | 697 NFkB conf inactive
O=C(Nc1ncc(Cc2ccc(SC(F)F)cc2)s1)c1ccc(OC(F)F)cc1	Jurkat NFkB inh 76, CHOP inhibitor 72 | Jurkat NFkB conf 58 | 697 NFkB conf inactive
COc1cc(SC)ccc1C(=O)Nc1ccc2c(c1)OCCO2	none | Jurkat NFkB conf inactive | 697 NFkB conf inactive
Nc1c(-c2cccs2)cnc2c(-c3ccc(F)cc3)cnn12	none (no result: CHOP inhibitor) | 697 NFkB conf inactive
CC1=NNC(=O)/C1=C\c1cn(-c2ccccc2)nc1-c1ccc(Cl)cc1	Jurkat NFkB inh 95, CHOP inhibitor 108, 697 NFkB inh 37 | Jurkat NFkB conf 46 | 697 NFkB conf inactive
Cn1cc(/C=C/C(=O)c2ccccc2)c2ccccc21	none | Jurkat NFkB conf inactive | 697 NFkB conf inactive
CC1(C)CCc2cc(-c3ccnc(=S)[nH]3)ccc2O1	none | Jurkat NFkB conf inactive | 697 NFkB conf inactive
Cc1ccc(NC(=O)Nc2ccc3c(c2)OCO3)cc1F	none (no result: CHOP inhibitor) | Jurkat NFkB conf inactive
Cc1cccc(NC(=O)CSCC(=O)Nc2cc(Cl)ccc2N2CCOCC2)c1	none (no result: CHOP inhibitor)
CCOc1ccc2oc(C(=O)Nc3nccs3)c(C)c2c1	none (no result: CHOP inhibitor) | Jurkat NFkB conf inactive | 697 NFkB conf inactive
CCOc1ccc(OCc2cccc(C(=O)O)c2)cc1	Jurkat NFkB inh 88.0, CHOP inhibitor 109.2, 697 NFkB inh 92.1 | Jurkat NFkB conf 90.2 | 697 NFkB conf 76.6
O=C(CNc1cccc(C(F)(F)F)c1)Nc1cccc(S(=O)(=O)N2CCCC2)c1	none (no result: CHOP inhibitor)
Cc1ccc(NC(=O)N2CCc3ccccc32)cc1C	none | Jurkat NFkB conf inactive | 697 NFkB conf inactive
c1cc(-c2cc3cc(N4CCOCC4)ccc3o2)cs1	none (no result: CHOP inhibitor) | Jurkat NFkB conf inactive | 697 NFkB conf inactive
CC(Nc1ncnc2sccc12)c1ccccc1 (centres undefined)	Jurkat NFkB inh 61, 697 NFkB inh 43 (no result: CHOP inhibitor) | Jurkat NFkB conf 62 | 697 NFkB conf 60
Cc1ccc2c(c1)C(c1ccncc1)=NNC(c1ccc(F)cc1)=N2	none
Clc1ccc(-c2cnn3c(-c4ccncc4)ccnc23)cc1	none | Jurkat NFkB conf inactive | 697 NFkB conf inactive
Cc1ccnc(NC(=O)CCCOc2cc(=O)n(C)c3ccccc23)c1	Jurkat NFkB inh 66, 697 NFkB inh 61 (no result: CHOP inhibitor) | Jurkat NFkB conf 58 | 697 NFkB conf 48
Clc1ccc(-c2cn3ccccc3n2)cc1	none (no result: CHOP inhibitor) | Jurkat NFkB conf inactive | 697 NFkB conf inactive
COc1ccccc1C(=O)Nc1nc2ccccc2[nH]1	Jurkat NFkB inh 90.7, 697 NFkB inh 68.7 (no result: CHOP inhibitor) | Jurkat NFkB conf 92.8 | 697 NFkB conf 66.8
Cc1cc(N)ccc1NC(=O)c1ccccc1	none
CC(=O)Nc1cccc(-c2csc(Nc3ccc(C)cn3)n2)c1	none | Jurkat NFkB conf inactive | 697 NFkB conf inactive
CCOC(=O)c1sc2nc(-c3ccccc3)ccc2c1N	none | Jurkat NFkB conf inactive | 697 NFkB conf inactive
CCc1ccc(NC(=O)c2cnn(-c3ccccc3)c2C)cc1	none | Jurkat NFkB conf inactive | 697 NFkB conf inactive
Fc1ccc(-c2csc(Nc3ccccn3)n2)c(F)c1	none (no result: CHOP inhibitor) | Jurkat NFkB conf inactive | 697 NFkB conf inactive
Cc1ccc(NC2=Nc3ccccc3CS2)cc1	none | Jurkat NFkB conf inactive | 697 NFkB conf inactive
O=c1c2ccccc2oc2cc(-c3ccc(CN4CCOCC4)cc3)ccc12	none (no result: CHOP inhibitor) | Jurkat NFkB conf inactive
CCN(C(=O)c1ccc(C(C)(C)C)cc1)c1nnc(Cn2nnc3ccccc32)s1	Jurkat NFkB inh 57, 697 NFkB inh 96 (no result: CHOP inhibitor) | Jurkat NFkB conf 69 | 697 NFkB conf 91
Cc1ccc(Cn2ccsc2=NC(=O)CCl)cc1	Jurkat NFkB inh 78.2, 697 NFkB inh 94.2 | Jurkat NFkB conf 50.7 | 697 NFkB conf 98.3
CC(=O)CCSc1ncnc2sc(-c3ccccc3)cc12	none (no result: CHOP inhibitor) | 697 NFkB conf inactive
